In ChEMBL document CHEMBL4715736, “Identification of anticancer agents based on the thieno[2,3-b]pyridine and 1H-pyrazole molecular scaffolds” (2016):

How the values were obtained:
Format in all cases: functional
SW-620 = experiment: Growth inhibition of human SW-620 cells incubated for 48 hrs by sulforhodamine B assay
Procedure, shortened: (§1)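 NCI DTP 60-line human tumour panel. Dose-response curves were run only for ligands active in the initial 10 µM screen. GI50 (concentration giving 50% of maximal inhibition of proliferation) and TGI (concentration giving total growth inhibition) were derived from these curves.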

COLO 205 = experiment: Growth inhibition of human COLO 205 cells assessed as cell growth at 0.01 uM incubated for 48 hrs by sulforhodamine B assay relative to control; details: read-out: Activity
Procedure, shortened: (§2)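 NCI Developmental Therapeutics Program NCI60 panel. Compounds that were active in the 10 µM one-dose screen went on to dose–response testing. Growth at each concentration is expressed relative to untreated control (100%). GI50 (concentration giving 50% of maximal inhibition of proliferation) and TGI (concentration giving total growth inhibition) were derived from the curves.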

HCC 2998 [1] = experiment: Growth inhibition of human HCC 2998 cells assessed as cell growth at 0.01 uM incubated for 48 hrs by sulforhodamine B assay relative to control; details: read-out: Activity; procedure, shortened: as §2
MCF7 = experiment: Growth inhibition of human MCF7 cells assessed as cell growth at 0.1 uM incubated for 48 hrs by sulforhodamine B assay relative to control; details: read-out: Activity
RXF 393 = experiment: Growth inhibition of human RXF 393 cells assessed as cell growth at 100 uM incubated for 48 hrs by sulforhodamine B assay relative to control; details: read-out: Activity
KM12 = experiment: Growth inhibition of human KM12 cells assessed as cell growth at 0.01 uM incubated for 48 hrs by sulforhodamine B assay relative to control; details: read-out: Activity
DU-145 [2] = experiment: Growth inhibition of human DU-145 cells assessed as cell growth at 1 uM incubated for 48 hrs by sulforhodamine B assay relative to control; details: read-out: Activity; procedure, shortened: as §2
HOP-62 = experiment: Growth inhibition of human HOP-62 cells assessed as cell growth at 100 uM incubated for 48 hrs by sulforhodamine B assay relative to control; details: read-out: Activity
SNB-19 = experiment: Growth inhibition of human SNB-19 cells incubated for 48 hrs by sulforhodamine B assay; procedure, shortened: as §1
HT-29 = experiment: Growth inhibition of human HT-29 cells incubated for 48 hrs by sulforhodamine B assay
Procedure, shortened: (§3)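 NCI60 panel at the NCI Developmental Therapeutics Program. Only compounds active in the 10 µM screen went to dose-response testing. GI50, the concentration giving 50% of maximal inhibition of proliferation, and TGI, the concentration giving total growth inhibition, were derived from the dose-response curves.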

SF-268 = experiment: Growth inhibition of human SF-268 cells assessed as cell growth at 100 uM incubated for 48 hrs by sulforhodamine B assay relative to control; details: read-out: Activity
CCRF-CEM [3] = experiment: Growth inhibition of human CCRF-CEM cells assessed as cell growth at 1 uM incubated for 48 hrs by sulforhodamine B assay relative to control; details: read-out: Activity; procedure, shortened: as §2
HOP-92 [4] = experiment: Growth inhibition of human HOP-92 cells assessed as cell growth at 100 uM incubated for 48 hrs by sulforhodamine B assay relative to control; details: read-out: Activity
SN12C = experiment: Growth inhibition of human SN12C cells assessed as cell growth at 0.01 uM incubated for 48 hrs by sulforhodamine B assay relative to control; details: read-out: Activity
NCI-H23 = experiment: Growth inhibition of human NCI-H23 cells incubated for 48 hrs by sulforhodamine B assay; procedure, shortened: as §3
SK-MEL-2 [5] = experiment: Growth inhibition of human SK-MEL-2 cells assessed as cell growth at 100 uM incubated for 48 hrs by sulforhodamine B assay relative to control; details: read-out: Activity
BT-549 = experiment: Growth inhibition of human BT-549 cells assessed as cell growth at 0.01 uM incubated for 48 hrs by sulforhodamine B assay relative to control; details: read-out: Activity
NCI-H322M = experiment: Growth inhibition of human NCI-H322M cells assessed as cell growth at 0.01 uM incubated for 48 hrs by sulforhodamine B assay relative to control; details: read-out: Activity
SK-MEL-2 [6] = experiment: Growth inhibition of human SK-MEL-2 cells assessed as cell growth at 1 uM incubated for 48 hrs by sulforhodamine B assay relative to control; details: read-out: Activity
SK-MEL-28 = experiment: Growth inhibition of human SK-MEL-28 cells assessed as cell growth at 0.1 uM incubated for 48 hrs by sulforhodamine B assay relative to control; details: read-out: Activity
SR = experiment: Growth inhibition of human SR cells assessed as cell growth at 100 uM incubated for 48 hrs by sulforhodamine B assay relative to control; details: read-out: Activity
CAKI-1 = experiment: Growth inhibition of human CAKI-1 cells assessed as cell growth at 0.1 uM incubated for 48 hrs by sulforhodamine B assay relative to control; details: read-out: Activity; procedure, shortened: as §2
IGROV-1 = experiment: Growth inhibition of human IGROV-1 cells assessed as cell growth at 0.01 uM incubated for 48 hrs by sulforhodamine B assay relative to control; details: read-out: Activity
MDA-MB-468 = experiment: Growth inhibition of human MDA-MB-468 cells assessed as cell growth at 0.1 uM incubated for 48 hrs by sulforhodamine B assay relative to control; details: read-out: Activity
T47D [7] = experiment: Growth inhibition of human T47D cells assessed as cell growth at 0.01 uM incubated for 48 hrs by sulforhodamine B assay relative to control; details: read-out: Activity
DU-145 [8] = experiment: Growth inhibition of human DU-145 cells assessed as cell growth at 0.1 uM incubated for 48 hrs by sulforhodamine B assay relative to control; details: read-out: Activity; procedure, shortened: as §2
CCRF-CEM [9] = experiment: Growth inhibition of human CCRF-CEM cells assessed as cell growth at 0.01 uM incubated for 48 hrs by sulforhodamine B assay relative to control; details: read-out: Activity; procedure, shortened: as §2
HOP-92 [10] = experiment: Growth inhibition of human HOP-92 cells assessed as cell growth at 1 uM incubated for 48 hrs by sulforhodamine B assay relative to control; details: read-out: Activity
LOX IMVI = experiment: Growth inhibition of human LOX IMVI cells assessed as cell growth at 0.01 uM incubated for 48 hrs by sulforhodamine B assay relative to control; details: read-out: Activity
Hs-578T = experiment: Growth inhibition of human Hs-578T cells assessed as cell growth at 100 uM incubated for 48 hrs by sulforhodamine B assay relative to control; details: read-out: Activity
HCC 2998 [11] = experiment: Growth inhibition of human HCC 2998 cells incubated for 48 hrs by sulforhodamine B assay; details: for CC50: read-out: LC50 (the source's name)
NCI-H522 = experiment: Growth inhibition of human NCI-H522 cells assessed as cell growth at 0.01 uM incubated for 48 hrs by sulforhodamine B assay relative to control; details: read-out: Activity
T47D [12] = experiment: Growth inhibition of human T47D cells incubated for 48 hrs by sulforhodamine B assay; details: for CC50: read-out: LC50 (the source's name); procedure, shortened: as §1
K562 = experiment: Growth inhibition of human K562 cells assessed as cell growth at 0.01 uM incubated for 48 hrs by sulforhodamine B assay relative to control; details: read-out: Activity
MDA-MB-435 = experiment: Growth inhibition of human MDA-MB-435 cells incubated for 48 hrs by sulforhodamine B assay; details: for CC50: read-out: LC50 (the source's name); procedure, shortened: as §3

## Cc1cc(C)c(NC(=O)c2sc3nc4c(cc3c2N)CN(Cc2ccccc2)CC4)c(C)c1
SW-620
  GI50: 2.6 µM
  LC50 (concentration killing 50% of cells): > 100 µM
  TGI: 17.1 µM
COLO 205
  growth at 0.01 µM: 94%
HCC 2998 [1]
  growth at 0.01 µM: 105%
MCF7
  growth at 0.1 µM: 91%
RXF 393
  growth at 100 µM: -15%
KM12
  growth at 0.01 µM: 98%
DU-145 [2]
  growth at 1 µM: 95%
HOP-62
  growth at 100 µM: 7%
SNB-19
  GI50: 7.21 µM
  LC50: > 100 µM
  TGI: > 100 µM
HT-29
  GI50: 2.88 µM
  LC50: > 100 µM
  TGI: 13.2 µM
SF-268
  growth at 100 µM: -10%
CCRF-CEM [3]
  growth at 1 µM: 88%
HOP-92 [4]
  growth at 100 µM: -7%
SN12C
  growth at 0.01 µM: 104%
NCI-H23
  GI50: 4.51 µM
  LC50 (50% lethal concentration): > 100 µM
  TGI: > 100 µM
SK-MEL-2 [5]
  growth at 100 µM: 6%
BT-549
  growth at 0.01 µM: 87%
NCI-H322M
  growth at 0.01 µM: 96%
SK-MEL-2 [6]
  growth at 1 µM: 96%
SK-MEL-28
  growth at 0.1 µM: 97%
SR
  growth at 100 µM: -16%
CAKI-1
  growth at 0.1 µM: 90%
IGROV-1
  growth at 0.01 µM: 101%
MDA-MB-468
  growth at 0.1 µM: 78%
T47D [7]
  growth at 0.01 µM: 90%
DU-145 [8]
  growth at 0.1 µM: 101%
CCRF-CEM [9]
  growth at 0.01 µM: 100%
HOP-92 [10]
  growth at 1 µM: 49%
LOX IMVI
  growth at 0.01 µM: 99%
Hs-578T
  growth at 100 µM: -3%
HCC 2998 [11]
  GI50: 5.33 µM
  TGI: 38.4 µM
  CC50: > 100 µM
NCI-H522
  growth at 0.01 µM: 96%
T47D [12]
  GI50: 2.62 µM
  TGI: > 100 µM
  CC50: > 100 µM
K562
  growth at 0.01 µM: 108%
MDA-MB-435
  GI50: 0.399 µM
  TGI: 4.38 µM
  CC50: 68.9 µM

## COc1cccc(NC(=O)c2sc3nc4c(cc3c2N)CN(Cc2ccccc2)CC4)c1
SW-620
  GI50: 1.85 µM
  LC50 (concentration killing 50% of cells): > 100 µM
  TGI: 72.2 µM
COLO 205
  growth at 0.01 µM: 92%
HCC 2998 [1]
  growth at 0.01 µM: 97%
MCF7
  growth at 0.1 µM: 87%
RXF 393
  growth at 100 µM: -49%
KM12
  growth at 0.01 µM: 100%
DU-145 [2]
  growth at 1 µM: 95%
HOP-62
  growth at 100 µM: -71%
SNB-19
  GI50: 4.75 µM
  LC50: > 100 µM
  TGI: > 100 µM
HT-29
  GI50: 3.75 µM
  LC50: 56.2 µM
  TGI: 15.2 µM
SF-268
  growth at 100 µM: -40%
CCRF-CEM [3]
  growth at 1 µM: 82%
HOP-92 [4]
  growth at 100 µM: -38%
SN12C
  growth at 0.01 µM: 95%
NCI-H23
  GI50: 7.18 µM
  LC50 (50% lethal concentration): > 100 µM
  TGI: 49.2 µM
SK-MEL-2 [5]
  growth at 100 µM: -28%
BT-549
  growth at 0.01 µM: 88%
NCI-H322M
  growth at 0.01 µM: 101%
SK-MEL-2 [6]
  growth at 1 µM: 77%
SK-MEL-28
  growth at 0.1 µM: 99%
SR
  growth at 100 µM: -19%
CAKI-1
  growth at 0.1 µM: 91%
IGROV-1
  growth at 0.01 µM: 101%
MDA-MB-468
  growth at 0.1 µM: 89%
T47D [7]
  growth at 0.01 µM: 90%
DU-145 [8]
  growth at 0.1 µM: 104%
CCRF-CEM [9]
  growth at 0.01 µM: 99%
HOP-92 [10]
  growth at 1 µM: 64%
LOX IMVI
  growth at 0.01 µM: 97%
Hs-578T
  growth at 100 µM: -9%
HCC 2998 [11]
  GI50: 9.13 µM
  TGI: > 100 µM
  CC50: > 100 µM
NCI-H522
  growth at 0.01 µM: 95%
T47D [12]
  GI50: 4.62 µM
  TGI: 47.3 µM
  CC50: > 100 µM
K562
  growth at 0.01 µM: 106%
MDA-MB-435
  GI50: 0.296 µM
  TGI: 11 µM
  CC50: 49 µM
